# This is a sample that favours compounds with a hit; in the whole collection about 2% have one here.
# FN deposit inh: fibronectin deposition inhibition. hit rate 0.086% among 350,000. inhibition, % at 12.6 µM. AH1F fibroblasts, Alexa488-fibronectin deposition fluorescence, overnight;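 active = mean inhibition across replicates of 30% or more, regardless of how many single replicates reach that level; inconclusive = mean under 30% yet at least half of replicates reach 30%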;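 also: positive control wells lacked labelled fibronectin entirely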
#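 Material – AH1F fibroblast monolayer, labelled fibronectin deposition · Reagent – labelled fibronectin 24 nM · Timing – 1 h adhesion, overnight exposure · Measured by – fluorescence at 485 nm excitation, 525 nm emission · Read-out – inhibition of fibronectin deposition signal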
# CaV13 ICDI inh: Primary screen for inhibitors of IQ motif and Ca2+-dependent inactivation inhibitor domain binding in CACNA1D, Förster resonance energy transfer in living cells, … | hit rate 0.098% among 340,000 | HEK cells, CFP/YFP FRET ICDI-IQ, plate reader, 10 min; percent FRET-ratio fall versus neutral wells | inhibition, % at 12.3 µM;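 active = mean replicate inhibition of at least 30% and at least 1% of replicates passing that level; inconclusive = only one of the two criteria is met; inactive = neither criterion is met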;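 also: 0% = median of the neutral control wells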
# XiGFP reactiv: reactivates the inactive X chromosome in mouse fibroblasts | hit rate 0.055% among 360,000 | activation, % at 7.58 µM | XiGFP mouse fibroblasts, % GFP-positive cells imaging, 3 d; cells co-treated with 5-aza-dC sensitizer; scaled so ellipticine positive control = 100%;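 active = mean normalized replicate activation at least 10% and every replicate at or above 10%; inconclusive = only one of the two criteria met; inactive = mean below 10% and not all replicates reach 10%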;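 also: 0% = median of on-plate neutral control wells and 100% = ellipticine 6 µM median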
#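 Assay system – SV40-immortalized XiGFP fibroblast cells, line 68-5-11 · Buffer or medium – DMEM supplemented with 5-aza-dC as sensitizing agent · Dosing – one concentration, pinned · Benchmarks – positive control ellipticine, 6 µM final · Times – 3 days compound exposure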
# DENV2 CPE: protects cells from dengue virus 2 cytopathic effect; DENV2-infected cells, cytopathic effect rescue, plate reader; CPE inhibition, % at 9.99 µM; hit rate 1.7% among 350,000; in the data active = CPE inhibition above about 20%, passing the limit was not always enough; inconclusive = no clear call, values can overlap the other calls; tested in BHK-21 cells;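 also: 0% = median of neutral control wells and 100% = median of positive control wells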
# CASP6 VEID inh: blocks human caspase-6 cleavage activity | purified caspase-6, Z-VEID-R110 cleavage fluorescence | inhibition, % at 12.5 µM | hit rate 0.53% among 350,000 | AID 686996;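 active = mean inhibition across replicates at least about 35%, with every replicate also reaching that limit, limit read from the data; inconclusive = only one of the two criteria met; inactive = neither criterion met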;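 also: 0% = median of neutral control wells and 100% = no fluorescence left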
# Target sequence (P55212 24-179 limits assumed): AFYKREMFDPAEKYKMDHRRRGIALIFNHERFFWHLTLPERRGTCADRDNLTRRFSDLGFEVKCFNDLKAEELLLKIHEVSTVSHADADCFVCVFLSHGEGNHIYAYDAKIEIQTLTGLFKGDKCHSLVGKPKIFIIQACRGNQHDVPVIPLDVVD
# Target sequence (P55212 194-293 limits assumed): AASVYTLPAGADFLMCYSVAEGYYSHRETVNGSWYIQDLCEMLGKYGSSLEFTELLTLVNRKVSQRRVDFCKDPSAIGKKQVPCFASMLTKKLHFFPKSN
# Starred values were filed as active, the others as inactive; ? = inconclusive; · = no result shown; ! = not confirmed by another sample.
SMILES,FN deposit inh,CaV13 ICDI inh,XiGFP reactiv,DENV2 CPE,CASP6 VEID inh
CCNC(=O)C[C@H]1CC[C@H](NC(=O)C2CCOCC2)[C@H](CO)O1,·,·,0,5,-4
CC(=O)N1CC(=O)N2[C@H](CO)[C@H](c3ccc(-c4ccc(C#N)cc4)cc3)[C@@H]2C1,·,·,0,·,·
Cc1nc2ccccc2c(=O)n1-c1ccc(NS(=O)(=O)c2ccccc2)cc1,1,-7,0,68*,-1
C[C@@H]1CN([C@@H](C)CO)C(=O)Cc2cc(NC(=O)Cn3cnnn3)ccc2O[C@H]1CN(C)CC1CCCCC1,-4,·,0,-7,0
C[C@@H]1CCCCO[C@H](CN(C)S(=O)(=O)c2ccc(Cl)cc2)[C@@H](C)CN([C@@H](C)CO)C(=O)c2cc(NC(=O)c3ccncc3)ccc2O1,6,·,0,-15,2
Cc1cc(C(=O)Nc2ccc3c(c2)C(=O)N(C)[C@@H]2CC[C@H](CC(=O)NCC(F)(F)F)O[C@@H]2CO3)no1,-18,·,0,-6,-1
O=C(NCCN1C(=O)S/C(=C\c2ccc(Cl)cc2Cl)C1=O)C1=COCCO1,0,-6,0,-7,39*
CCCNC(=O)C1CCN(S(=O)(=O)c2ccc3nc4c(c(C(=O)O)c3c2)CCCCC4)CC1,-6,-7,0,6,2
CNC[C@@H]1Oc2c(NS(=O)(=O)c3cccs3)cccc2C(=O)N([C@@H](C)CO)C[C@H]1C,-4,·,0,-15,-1
O=[N+]([O-])c1cc(F)c2cccnc2c1O,0,-18,0,-4,92*
CCNC(=O)[C@@H]1[C@@H](CO)[C@@H]2Cn3c(ccc(/C=C/c4ccccc4)c3=O)[C@@H]2N1C(C)=O,·,·,0,62*,-2
C[C@H]1CN([C@@H](C)CO)C(=O)c2cccc(NS(C)(=O)=O)c2O[C@H]1CN(C)C(=O)NC1CCCCC1,·,·,-1,-6,1
Cc1cccc(CN(C)C[C@@H]2Oc3ncc(C#CCN(C)C)cc3C(=O)N([C@H](C)CO)C[C@@H]2C)c1,-5,·,0,·,·
COc1ccc2c3c([nH]c2c1)[C@H](CO)N(C(=O)C1CC1)CC31CN(C(=O)NC(C)C)C1,·,·,0,30*,0
Cc1ccsc1C1Nc2ccccc2-c2nc3ccccc3n21 (stereo not drawn),0,-3,30*,8,-3
CO[C@@H]1CN(C)C(=O)c2ccc(NC(=O)Cc3ccccc3)cc2OC[C@@H](C)N(CC2CC2)C[C@@H]1C,-1,·,0,-1,-3
CC(Oc1ccccc1Cl)C(=O)N1CCCN(C)CC1 (stereo not drawn),5,-5,0,0,-6
Cc1cc(-c2onc(C)c2C(=O)N/N=C/c2ccccc2)no1,-3,-5,0,-5,5
O=C(CCC(=O)c1cccs1)NCc1cccnc1,38*,-2,0,11,0
CC(=O)N(C)C[C@@H]1Oc2cc(-c3ccc(C)cc3)ccc2S(=O)(=O)N([C@H](C)CO)C[C@H]1C,·,·,0,-1,0
C[C@H](CO)N1C[C@H](C)[C@@H](CN(C)Cc2ccc(O)cc2)OCc2cnnn2CCCC1=O,4,-5,0,42*!,-8
Cc1ccc2cc(N)ccc2n1,-3,-2,0,4,61*
C[C@H]1CN([C@@H](C)CO)C(=O)Cc2cc(NS(=O)(=O)c3ccc(Cl)cc3)ccc2O[C@@H]1CN(C)Cc1ccc2c(c1)OCO2,·,·,2,23*,2
CCCC(=O)Nc1ccc2c(c1)C(=O)N(C)[C@@H]1CC[C@@H](CC(=O)NCC(F)(F)F)O[C@@H]1CO2,8,·,0,5,·
O=C(C[C@H]1C[C@@H]2c3cc(NC(=O)Nc4ccccc4F)ccc3O[C@@H]2[C@@H](CO)O1)NCC1CC1,-8,·,0,9,1
Nc1cc(Cl)ccc1N1C(=O)CCC1=O,0,-4,0,13,1
Cc1ccc(S(=O)(=O)NCc2ccccc2)cc1C(=O)N1CCCCC1,·,·,0,2,6
O=C(COC(=O)c1ccc(Br)o1)Nc1ncc([N+](=O)[O-])s1,4,-7,-1,2,48*
O=C(O)CC(c1ccccc1)N1C(=O)c2ccccc2C1=O (stereo not drawn),4,-4,0,40*,1
Cc1ccc2nc(-c3ccccc3)cn2c1,·,-6,·,·,·
